The source of these data is publication PMC8103808 (Journal of medicinal chemistry, 2020).

A word on the inhibition: it is the drop in the measured response relative to a control, in per cent.

The target of one experiment is PDIA1 (Homo sapiens, UniProt P07237). The experiment is described as follows: PDI reductase assay. It counts as biochemical.
Sequence of PDIA1 (P07237 18-508): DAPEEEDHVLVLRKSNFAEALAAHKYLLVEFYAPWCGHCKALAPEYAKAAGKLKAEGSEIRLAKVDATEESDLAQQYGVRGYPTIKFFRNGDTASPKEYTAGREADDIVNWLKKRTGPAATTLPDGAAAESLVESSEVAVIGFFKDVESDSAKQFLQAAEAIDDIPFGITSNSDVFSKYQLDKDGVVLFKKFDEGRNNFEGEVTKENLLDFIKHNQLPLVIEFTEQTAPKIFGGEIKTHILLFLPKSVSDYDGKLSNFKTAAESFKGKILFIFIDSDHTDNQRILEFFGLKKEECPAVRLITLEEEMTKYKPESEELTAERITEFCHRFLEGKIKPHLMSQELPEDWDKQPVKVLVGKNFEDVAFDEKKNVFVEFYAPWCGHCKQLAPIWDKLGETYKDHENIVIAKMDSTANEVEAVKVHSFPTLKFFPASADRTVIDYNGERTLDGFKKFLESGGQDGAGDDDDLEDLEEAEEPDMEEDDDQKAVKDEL
Conditions: not given
Turning to `Oc1cc2c(cc1C(c1ccc(F)cc1)N1CCCCC1)CCCC2` (centres unmarked) [6g, 3-((4-Fluorophenyl)(piperidin-1-yl)methyl)-5,6,7,8-tetrahydronaphthalen-2-ol], the “PDI inhibition in the PDI reductase assay (in words)” value is recorded as “completely lost activity”.

Consider `Oc1cc2c(cc1C(c1ccccc1)C1CCCCC1)OCO2` (centres unmarked) [compound 13, 6-(Cyclohexyl(phenyl)methyl)benzo[d][1,3]dioxol-5-ol], for which the “PDI inhibition in the PDI reductase assay (in words)” value is “abolished its PDI inhibition”.

`CN(C)c1cccc(C(c2ccc(F)cc2)N2CCCCC2)c1O` (centres unmarked) [5l, 2-(Dimethylamino)-6-((4-fluorophenyl)(piperidin-1-yl)methyl)phenol]: the “PDI inhibition in the PDI reductase assay (in words)” value is “lost activity”. Same read-out and setting: the entry for `Oc1c(C(c2ccc(F)cc2)N2CCCCC2)ccc2c1CCC2` (centres unmarked) [5k, 5-((4-Fluorophenyl)(piperidin-1-yl)methyl)-2,3-dihydro-1H-inden-4-ol] is “complete loss of the potency”; for `Oc1c(C(c2ccc(F)cc2)N2CCCCC2)ccc2cccnc12` (centres unmarked) [5b, 7-((4-Fluorophenyl)(piperidin-1-yl)methyl)quinolin-8-ol] it is “submicromolar IC50 values”; for `COc1c(C(c2ccc(F)cc2)N2CCCCC2)ccc2ccoc12` (centres unmarked) [compound 8, 1-((4-Fluorophenyl)(7-methoxybenzofuran-6-yl)methyl)piperidine] it is “lost activity”. `COc1cccc(C(c2ccc3cccnc3c2O)N2CCOCC2)c1OC` (centres unmarked) [5a, 7-((2,3-Dimethoxyphenyl)(morpholino)methyl)quinolin-8-ol]: the “PDI inhibition in the PDI reductase assay (in words)” value is given as “submicromolar IC50 values”.

The next experiment has as its system U−87 MG cells. The experiment is described as follows: MTT growth inhibition assay in U-87 MG cells. The experiment is classed as cell-based. The conditions noted are these: Homo sapiens, read-out: MTT (% inhibition at 30 μM). The essentials:
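Cells were grown at 37 °C, 5% CO₂ in 10% FBS medium: DMEM for U-87 MG, RPMI-1640 for A-172. Duplicate wells of 3000–5000 cells were attached overnight, then exposed to 30 μM test compound for 72 h. MTT (3 mg/mL) was added for 4 h at 37 °C and formazan dissolved in DMSO before reading A570. Inhibition (%) = [1−(At−Ab)/(Ac−Ab)]×100.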
As for `Oc1c(C(c2ccc3c(c2)CCC3)N2CCCCC2)ccc2ccoc12` (centres unmarked) [5o, 6-((2,3-Dihydro-1H-inden-5-yl)(piperidin-1-yl)methyl)benzofuran-7-ol], the inhibition at 30 µM was 5%. Consider `Oc1c(C(c2ccc(F)cc2)N2CCCCC2)ccc2ccoc12` (centres unmarked) [5g, 6-((4-Fluorophenyl)(piperidin-1-yl)methyl)benzofuran-7-ol], for which the inhibition at 30 µM amounted to 0%. On the same count and under the same terms, the figure for `Oc1cc(F)ccc1C(c1ccc2ccoc2c1O)N1CCCCC1` (centres unmarked) [5n, 6-((4-Fluoro-2-hydroxyphenyl)(piperidin-1-yl)methyl)benzofuran-7-ol] is 0%; for `O=[N+]([O-])c1ccc(C(c2c(O)ccc3[nH]ncc23)N2CCCCC2)cc1` (centres unmarked) [7i, 4-((4-Nitrophenyl)(piperidin-1-yl)methyl)-1H-indazol-5-ol] it is 0%; for `Oc1cc2c(cc1C(c1ccc(F)cc1)N1CCCCC1)CCCC2` (centres unmarked) [6g, 3-((4-Fluorophenyl)(piperidin-1-yl)methyl)-5,6,7,8-tetrahydronaphthalen-2-ol] it is 0%. Consider `Oc1ccc2scnc2c1C(c1ccc(F)cc1)N1CCCCC1` (centres unmarked) [7b, 4-((4-Fluorophenyl)(piperidin-1-yl)methyl)benzo[d]thiazol-5-ol], for which the inhibition at 30 µM turned out to be 1%. The same measure, in the same setting: then `Oc1ccc2cnccc2c1C(c1ccc(F)cc1)N1CCCCC1` (centres unmarked) [7e, 5-((4-Fluorophenyl)(piperidin-1-yl)methyl)isoquinolin-6-ol], with 0%; and `Oc1ccc2[nH]ncc2c1C(c1ccc(-c2cncnc2)cc1)N1CCCCC1` (centres unmarked) [7l, 4-(Piperidin-1-yl(4-(pyrimidin-5-yl)phenyl)methyl)-1H-indazol-5-ol], with 0%. `Oc1ccc2[nH]ncc2c1C(c1ccc(-n2cccc2)cc1)N1CCCCC1` (centres unmarked) [7k, 4-((4-(1H-Pyrrol-1-yl)phenyl)(piperidin-1-yl)methyl)-1H-indazol-5-ol]: the inhibition at 30 µM amounted to 0%.

With `CN(C)c1cccc(C(c2ccc(F)cc2)N2CCCCC2)c1O` (centres unmarked) [5l, 2-(Dimethylamino)-6-((4-fluorophenyl)(piperidin-1-yl)methyl)phenol], the inhibition at 30 µM was determined as 0%.

`Oc1c(C(c2ccc(F)cc2)N2CCCCC2)ccc2c1OCO2` (centres unmarked) [5i, 5-((4-Fluorophenyl)(piperidin-1-yl)methyl)benzo[d][1,3]dioxol-4-ol]: the inhibition at 30 µM came to 0%. Still for that read-out and setting: then `Oc1ccc2[nH]ccc2c1C(c1ccc(F)cc1)N1CCCCC1` (centres unmarked) [7f, 4-((4-Fluorophenyl)(piperidin-1-yl)methyl)-1H-indol-5-ol], with 0%; and `Oc1c(C(c2ccc(C(F)(F)F)cc2)N2CCCCC2)ccc2ccoc12` (centres unmarked) [5r, 6-(Piperidin-1-yl(4-(trifluoromethyl)phenyl)methyl)benzofuran-7-ol], with 5%; and `Oc1c(C(c2ccc(F)cc2)N2CCCCC2)ccc2scnc12` (centres unmarked) [5f, 5-((4-Fluorophenyl)(piperidin-1-yl)methyl)benzo[d]thiazol-4-ol], with 0%.

Turning to `Oc1ccc2[nH]ncc2c1C(c1ccc(C(F)(F)F)cc1)N1CCCCC1` (centres unmarked) [7h, 4-(Piperidin-1-yl(4-(trifluoromethyl)phenyl)methyl)-1H-indazol-5-ol], the inhibition at 30 µM is 0%. Still for that read-out and setting: the figure for `Oc1cc2c(cc1C(c1ccc(F)cc1)N1CCCCC1)OCCO2` (centres unmarked) [6c, 7-((4-Fluorophenyl)(piperidin-1-yl)methyl)-2,3-dihydrobenzo[b][1,4]dioxin-6-ol] is 1%; for `Oc1ccc2nccnc2c1C(c1ccc(F)cc1)N1CCCCC1` (centres unmarked) [7c, 5-((4-Fluorophenyl)(piperidin-1-yl)methyl)quinoxalin-6-ol] it is 0%.

For the compound `Oc1c(C(c2ccc(F)cc2)N2CCCCC2)ccc2cncnc12` (centres unmarked) [5c, 7-((4-Fluorophenyl)(piperidin-1-yl)methyl)quinazolin-8-ol], the inhibition at 30 µM was found to be 32%. On the same count and under the same terms, the figure for `Oc1c(C(c2ccc(F)cc2)N2CCCCC2)ccc2cnccc12` (centres unmarked) [5j, 6-((4-Fluorophenyl)(piperidin-1-yl)methyl)isoquinolin-5-ol] is 0%; for `Oc1ccc2ncccc2c1C(c1ccc(F)cc1)N1CCCCC1` (centres unmarked) [7a, 5-((4-Fluorophenyl)(piperidin-1-yl)methyl)quinolin-6-ol] it is 10%.

In the case of `COc1cccc(C(c2cc3c(cc2O)OC(F)(F)O3)N2CCOCC2)c1OC` (centres unmarked) [6e, 6-((2,3-Dimethoxyphenyl)(morpholino)methyl)-2,2-difluorobenzo[d][1,3]dioxol-5-ol], the inhibition at 30 µM was 40%. Turning to `CC(=O)c1cc2ccc(C(c3ccc(F)cc3)N3CCCCC3)c(O)c2o1` (centres unmarked) [5m, 1-(6-((4-Fluorophenyl)(piperidin-1-yl)methyl)-7-hydroxybenzofuran-2-yl)ethanone], the inhibition at 30 µM came out at 0%. Same read-out and setting: the figure for `Oc1c(C(c2ccc(F)cc2)N2CCCCC2)ccc2c1OCCO2` (centres unmarked) [5h, 6-((4-Fluorophenyl)(piperidin-1-yl)methyl)-2,3-dihydrobenzo[b][1,4]dioxin-5-ol] is 0%. For `Oc1ccc2ccncc2c1C(c1ccc(F)cc1)N1CCCCC1` (centres unmarked) [7d, 8-((4-Fluorophenyl)(piperidin-1-yl)methyl)isoquinolin-7-ol], the inhibition at 30 µM was 0%. Still for that read-out and setting: then `Oc1ccc2[nH]ncc2c1C(c1ccc(-c2nccs2)cc1)N1CCCCC1` (centres unmarked) [7j, 4-(Piperidin-1-yl(4-(thiazol-2-yl)phenyl)methyl)-1H-indazol-5-ol], with 0%; and `Oc1c(C(c2ccc3c(c2)OC(F)(F)O3)N2CCCCC2)ccc2ccoc12` (centres unmarked) [5q, 6-((2,2-Difluorobenzo[d][1,3]dioxol-5-yl)(piperidin-1-yl)methyl)benzofuran-7-ol], with 9%; and `Oc1c(C(c2ccc(F)cc2)N2CCCCC2)ccc2nccnc12` (centres unmarked) [5e, 6-((4-Fluorophenyl)(piperidin-1-yl)methyl)quinoxalin-5-ol], with 0%. Consider `Oc1ccc2[nH]ncc2c1C(c1ccc(F)cc1)N1CCCCC1` (centres unmarked) [7g, 4-((4-Fluorophenyl)(piperidin-1-yl)methyl)-1H-indazol-5-ol], for which the inhibition at 30 µM is 87%.
